Fewer inactive variants are shown than the library holds.
B1: tRNA (parent)
chain: GUUCCGUUGGCGUAAUGGUAACGCGUCUCCCUCCUAAGGAGAAGACUGCGGGUUCGAGUCCCGUACGGAACG

Variants of: B1
Test: yeast fitness relative to wild type (ratio to wild type); higher = fitter; tRNA-Arg(CCU), competitive growth, 37 C, YPD
Summary of the method: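 Genotype frequency changes were the basis for Darwinian fitness relative to wild type. The frequencies came from 100-nucleotide paired-end sequencing of gene amplicons from the start population and each end population of pooled yeast strains with tRNA-Arg(CCU) gene variants at the native locus. Competition ran in YPD at 37°C for 24 hours in six replicates, genotypes needed ≥ 100 starting reads, and estimates < 0.5 were set to 0.5.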

| Variant | yeast fitness |
| --- | --- |
| GUUCCGUUGGCAUAAUGGUAACGCGUCUCCCUCCUAAGGAGAAGACUGUGGGUUCGAGUCCCGUAAGGAACG [G12A C49U C66A] | ≤ 0.5 |
| GUUCCGUUGGCAUAAUGGUAACGCGUCUCCCUCCUAAGGAGAAGACUGUGGGUUCGAAUCCCGUACGGAACG [G12A C49U G58A] | 0.7 |
| GUUCCGUUGGCAUAAUGGUAACGCGUCUCCCUCCUAAGGAGAAGACUGCGGGUUAGAGUCCCGUACGGAACG [G12A C55A] | 0.6 |
| GUUCCGUUGGCAUAAUGGUAACGCGUCUCCCUCCUAAGGAGAAGACUGCGGGUUAGAGUCCCGUCCGGAACG [G12A C55A A65C] | ≤ 0.5 |
| GUUCCGUUGGCAUAAUGGUAACGCGUCUCCCUCCUAAGGAGAAGACUGCGGGUUGGAGUCCCGUACGGAACG [G12A C55G] | 0.639 |
| GUUCCGUUGGCAUAAUGGUAACGCGUCUCCCUCCUAAGGAGAAGACUGCGGGUUUGAGUCCCCUACGGAACG [G12A C55U G63C] | ≤ 0.5 |
| GUUCCGUUGGCAUAAUGGUAACGCGUCUCCCUCCUAAGGAGAAGACUGCGGGUUCGAGUACCGUACAGAACG [G12A C60A G67A] | 0.68 |
| GUUCCGUUGGCAUAAUGGUAACGCGUCUCCCUCCUAAGGAGAAGACUGCGGGUUCGAGUCACGUACGGAACG [G12A C61A] | 0.659 |
| GUUCCGUUGGCAUAAUGGUAACGCGUCUCCCUCCUAAGGAGAAGACUGCGGGUUCGAGUCACGUACAGAACG [G12A C61A G67A] | ≤ 0.5 |
| GUUCCGUUGGCAUAAUGGUAACGCGUCUCCCUCCUAAGGAGAAGACUGCGGGUUCGAGUCGAGUACGGAGCG [G12A C61G C62A A70G] | ≤ 0.5 |
| GUUCCGUUGGCAUAAUGGUAACGCGUCUCCCUCCUAAGGAGAAGACUGCGGGUUCGAGUCUCGUACGGAACG [G12A C61U] | 0.924 |
| GUUCCGUUGGCAUAAUCGUAACGCGUCUCCCUCCUAAGGAGAAGACUGCGGGUUCGAGUCCCGUACGGAACG [G12A G17C] | 0.661 |
| GUUCCGUUGGCAUAAUCGUAACGCGUCUCCCUCCUAAGGAGAAGAUUGCGGGUUCGAGUCCCGUACGGAACG [G12A G17C C46U] | ≤ 0.5 |
| GUUCCGUUGGCAUAAUCGUAACGCGUCUCCCUCCUAAGGAGAAGACUGCGGGUUCGAAUCCCGUACGGAGCG [G12A G17C G58A A70G] | ≤ 0.5 |
| GUUCCGUUGGCAUAAUGACAACGCGUCUCCCUCCUAAGGAGAAGACUGCGGGUUUGCCUCCCGUACGGAACG [G12A G18A U19C C55U A57C G58C] | 0.638 |
| GUUCCGUUGGCAUAAUGCUAACGCGUCUUCCUCCUAAGGAGAAGACUGCGGGUUCGAGUCCCGUACGGAACG [G12A G18C C29U] | 0.599 |
| GUUCCGUUGGCAUAAUGGUAACACGUCGCCCUCCUAAGGAGAAGACUGCGGGUUCCAGUCCCGUUCGGAACG [G12A G23A U28G G56C A65U] | 0.762 |
| GUUCCGUUGGCAUAAUGGUAACCCGUCUCCCUCCUAAGGAGAAGACUGCGGGUUCGAGUCCCGUACGGAACG [G12A G23C] | 0.733 |
| GUUCCGUUGGCAUAAUGGUAACGCAUUUCCCUCCUAAGGAGAAGACUGCGGGUUCGAGUCCCGUACGGAACG [G12A G25A C27U] | 0.596 |

| Variant | yeast fitness |
| --- | --- |
| GUUCCGUUGGCAUAAUGGUAACGCAUCUCCCUCCUAAGGAGAAGACUGCGGAUUCGAGUCCCGUACGGAACG [G12A G25A G52A] | 0.583 |
| GUUCCGUUGGCAUAAUGGUAACGCAUCUCCCUCCUAAGGAGAAGACUGCGGGUUCGAGUCCCGUACGCAACG [G12A G25A G68C] | 0.645 |
| GUUCCGUUGGCAUAAUGGUAACGCAUCUCCCCCCUAAGGAGAAGACUGCGGGUUCGAGUCCCGUACGGAACG [G12A G25A U32C] | 0.749 |
| GUUCCGUUGGCAUAAUGGUAACGCCUCUCCCUCCUAAGGAGAAGACUGCGGGUUCGAGUCCCGUACGGAACG [G12A G25C] | 0.961 |
| GUUCCGUUGGCAUAAUGGUAACGCCUCUCCCUCCUAAGGAGAAGACUGCGGGUUCGAGUUCCGUACGGCACG [G12A G25C C60U A69C] | ≤ 0.5 |
| GUUCCGUUGGCAUAAUGGUAACGCGUCUCCCUCCUAAAGAGAAGACUACGGGUUCGAGUCCCGUACGGAACG [G12A G38A G48A] | ≤ 0.5 |
| GUUCCGUUGGCAUAAUGGUAACGCGUCUCCCUCCUAAAGAGAAGACUGCGGGUCCGAGUCCCGUACGGAACG [G12A G38A U54C] | ≤ 0.5 |
| GUUCCGUUGGCAUAAUGGUAACGCGUCUCCCUCCUAAGAAGAAGACUGCGGGUUCGAGUCCCGUACGAAACG [G12A G39A G68A] | 0.528 |
| GUUCCGUUGGCAUAAUGGUAACGCGUCUCCCUCCUAAGGAAAAGACUGCGGGUUCGAGUGCCGUGCGGAACG [G12A G41A C60G A65G] | 0.559 |
| GUUCCGUUGGCAUAAUGGUAACGCGUCUCCCUCCUAAGGAAAAGACUGCAGGUUCGAGUCCCGUACGGAACG [G12A G41A G50A] | ≤ 0.5 |
| GUUCCGUUGGCAUAAUGGUAACGCGUCUCCCUCCUAAGGAAAAGACUGCGCGUUCGAGUCCCGUACGGAACG [G12A G41A G51C] | ≤ 0.5 |
| GUUCCGUUGGCAUAAUGGUAACGCGUCUCCCUCCUAAGGAGAACACUGCGGGUUCGAGUCCCGUGCGGAACG [G12A G44C A65G] | 0.649 |
| GUUCCGUUGGCAUAAUGGUAACGCGUCUCCCUCCUAAGGAGAACAGUGCGGGUUCGAGUCCCGUACGGAACG [G12A G44C C46G] | 0.61 |
| GUUCCGUUGGCAUAAUGGUAACGCGUCUCCCUCCUAAGGAGAAGACUACGGGUUCGAGUCCCGUACGGAACG [G12A G48A] | 0.819 |
| GUUCCGUUGGCAUAAUGGUAACGCGUCUCCCUCCUAAGGAGAAGACUACGGGUUCGGGUCCCGUACGCAACG [G12A G48A A57G G68C] | 0.569 |
| GUUCCGUUGGCAUAAUGGUAACGCGUCUCCCUCCUAAGGAGAAGACUCCGGGUACGAGUCCCGUACGGAACG [G12A G48C U54A] | 0.59 |
| GUUCCGUUGGCAUAAUGGUAACGCGUCUCCCUCCUAAGGAGAAGACUGCCGGUUCGAGUCCCGUACGGAACG [G12A G50C] | 0.757 |
| GUUCCGUUGGCAUAAUGGUAACGCGUCUCCCUCCUAAGGAGAAGACUGCUGGUUCGAGUCCCGUACGGAACG [G12A G50U] | 0.842 |
| GUUCCGUUGGCAUAAUGGUAACGCGUCUCCCUCCUAAGGAGAAGACUGCGAGUUCGAGUCCCGUACGGAACG [G12A G51A] | 0.883 |
